Laboratory results: ChEMBL document CHEMBL2163282, “Discovery and characterization of AZD9272 and AZD6538-Two novel mGluR5 negative allosteric modulators selected for clinical development” (Bioorg Med Chem Lett, 2012)
≈ marks a conversion by molar mass, not a printed value.

Tests used:
[1] = target: T1, Metabotropic glutamate receptor 5 (Homo sapiens, UniProt P41594); assay: Negative allosteric modulation of human recombinant mGluR5 expressed in HEK293 cells expressing GLAST assessed as inhibition of DHPG-induced intracellular Ca2+ level after 30 mins by FLIPR assay
Target sequence in this assay (P41594 whole entry): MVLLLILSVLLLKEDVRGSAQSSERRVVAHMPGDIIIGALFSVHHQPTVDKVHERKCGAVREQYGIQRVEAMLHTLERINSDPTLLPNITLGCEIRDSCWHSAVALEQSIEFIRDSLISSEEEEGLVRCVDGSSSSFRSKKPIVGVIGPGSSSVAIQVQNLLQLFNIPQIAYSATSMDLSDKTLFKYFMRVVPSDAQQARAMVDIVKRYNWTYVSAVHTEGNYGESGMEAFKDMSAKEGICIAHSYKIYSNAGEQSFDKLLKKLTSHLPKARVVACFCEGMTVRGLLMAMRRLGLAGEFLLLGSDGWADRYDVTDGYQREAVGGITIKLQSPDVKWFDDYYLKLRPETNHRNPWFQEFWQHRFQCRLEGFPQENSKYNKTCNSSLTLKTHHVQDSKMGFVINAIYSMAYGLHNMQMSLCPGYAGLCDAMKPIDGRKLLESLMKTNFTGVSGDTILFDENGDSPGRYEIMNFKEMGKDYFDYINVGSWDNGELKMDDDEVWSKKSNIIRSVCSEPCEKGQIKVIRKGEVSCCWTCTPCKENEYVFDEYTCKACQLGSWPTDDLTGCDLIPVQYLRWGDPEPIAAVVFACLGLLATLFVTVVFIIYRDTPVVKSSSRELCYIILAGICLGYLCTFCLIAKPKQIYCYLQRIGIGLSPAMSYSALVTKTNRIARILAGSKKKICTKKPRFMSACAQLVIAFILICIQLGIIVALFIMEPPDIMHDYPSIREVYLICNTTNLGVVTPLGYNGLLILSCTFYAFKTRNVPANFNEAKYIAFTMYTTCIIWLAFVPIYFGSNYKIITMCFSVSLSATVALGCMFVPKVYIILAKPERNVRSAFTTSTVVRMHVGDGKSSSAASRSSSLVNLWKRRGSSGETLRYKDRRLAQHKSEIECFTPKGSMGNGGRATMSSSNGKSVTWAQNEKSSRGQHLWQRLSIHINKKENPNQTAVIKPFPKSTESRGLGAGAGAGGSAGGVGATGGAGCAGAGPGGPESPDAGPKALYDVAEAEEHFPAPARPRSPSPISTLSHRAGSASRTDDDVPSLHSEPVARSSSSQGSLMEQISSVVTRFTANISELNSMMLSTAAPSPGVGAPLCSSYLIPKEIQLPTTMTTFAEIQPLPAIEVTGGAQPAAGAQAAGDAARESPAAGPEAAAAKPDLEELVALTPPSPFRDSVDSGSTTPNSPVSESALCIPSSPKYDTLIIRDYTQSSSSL

[2] = target: T1, Metabotropic glutamate receptor 5; assay: Binding affinity to human mGluR5 expressed in HEK293 cell membranes expressing GLAST after 1 hr by scintillation counter in absence of MPEP
Outline: (§1)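 [3H]AZD9272 equilibrium saturation binding on membranes from human mGluR5-GHEK cells (HEK293 stably expressing glutamate/aspartate transporter), run without MPEP or with 10 or 20 nM MPEP; filtration termination; Kd and Bmax (pmol/mg protein) derived per assay, three separate assays.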
Target sequence in this assay (P41594 whole entry): as above

[3] = target: T1, Metabotropic glutamate receptor 5; assay: Binding affinity to human mGluR5 expressed in HEK293 cell membranes expressing GLAST after 1 hr by scintillation counter in presence of 10 nM MPEP; outline: as §1
Target sequence in this assay (P41594 whole entry): as above

[4] = target: T1, Metabotropic glutamate receptor 5; assay: Binding affinity to human mGluR5 expressed in HEK293 cell membranes expressing GLAST after 1 hr by scintillation counter in presence of 20 nM MPEP; outline: as §1
Target sequence in this assay (P41594 whole entry): as above

Brain = assay: Drug uptake in Sprague-Dawley rat brain at 10 and 30 nmol/kg, iv administered as infusion after 5 mins by autoradiographic analysis; type: ADME, organism-based; details: in vivo
Outline: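 Rats were dosed intravenously with [3H]AZD9272 at 10 or 30 nmol/kg. Five minutes later, brains were removed and sectioned sagittally. Radiolabel distribution was assessed by conventional autoradiography.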

[5] = target: T1, Metabotropic glutamate receptor 5; assay: Binding affinity to human mGluR5 expressed in HEK293 cell membranes expressing GLAST by scintillation counting
Target sequence in this assay (P41594 whole entry): as above

[6] = target: Metabotropic glutamate receptor 5 (Rattus norvegicus, UniProt P31424); assay: Binding affinity to mGluR5 in Sprague-Dawley rat striatum after 60 mins by autoradiographic analysis
Metabotropic glutamate receptor 5 (Rattus norvegicus, UniProt P31424), sequence (P31424 whole entry): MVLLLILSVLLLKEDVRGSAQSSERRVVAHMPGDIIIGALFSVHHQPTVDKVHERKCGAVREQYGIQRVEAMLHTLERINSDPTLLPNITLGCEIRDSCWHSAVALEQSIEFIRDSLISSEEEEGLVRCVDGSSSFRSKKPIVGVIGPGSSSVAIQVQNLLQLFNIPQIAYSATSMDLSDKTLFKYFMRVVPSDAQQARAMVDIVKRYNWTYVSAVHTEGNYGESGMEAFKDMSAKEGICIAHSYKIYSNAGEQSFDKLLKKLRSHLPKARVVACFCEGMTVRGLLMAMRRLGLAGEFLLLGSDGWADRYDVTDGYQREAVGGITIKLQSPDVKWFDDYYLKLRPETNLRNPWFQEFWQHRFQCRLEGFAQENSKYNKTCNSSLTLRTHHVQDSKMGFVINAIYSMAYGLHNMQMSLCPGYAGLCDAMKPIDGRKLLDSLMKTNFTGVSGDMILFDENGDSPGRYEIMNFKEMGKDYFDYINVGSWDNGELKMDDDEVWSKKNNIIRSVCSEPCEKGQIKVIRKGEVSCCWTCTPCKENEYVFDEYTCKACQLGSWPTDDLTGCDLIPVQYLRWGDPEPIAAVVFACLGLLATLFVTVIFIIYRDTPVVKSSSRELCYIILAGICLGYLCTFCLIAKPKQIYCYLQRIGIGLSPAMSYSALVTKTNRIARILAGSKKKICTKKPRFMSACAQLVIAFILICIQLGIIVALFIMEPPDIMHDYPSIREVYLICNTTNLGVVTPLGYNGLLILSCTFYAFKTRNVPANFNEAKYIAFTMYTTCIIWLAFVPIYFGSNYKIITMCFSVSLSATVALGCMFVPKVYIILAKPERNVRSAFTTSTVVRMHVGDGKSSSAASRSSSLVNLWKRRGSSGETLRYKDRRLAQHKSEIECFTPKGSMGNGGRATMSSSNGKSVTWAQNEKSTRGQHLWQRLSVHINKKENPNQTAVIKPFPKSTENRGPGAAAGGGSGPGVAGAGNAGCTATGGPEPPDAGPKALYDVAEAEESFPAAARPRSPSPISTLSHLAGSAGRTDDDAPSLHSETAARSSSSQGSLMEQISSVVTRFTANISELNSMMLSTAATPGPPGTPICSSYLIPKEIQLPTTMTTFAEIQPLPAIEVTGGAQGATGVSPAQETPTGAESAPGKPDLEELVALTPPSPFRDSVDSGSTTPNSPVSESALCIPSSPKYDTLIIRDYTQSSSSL

[7] = target: T1, Metabotropic glutamate receptor 5; assay: Binding affinity to human mGluR5 expressed in HEK293 cell membranes expressing GLAST assessed as per mg of protein after 1 hr by scintillation counter
Target sequence in this assay (P41594 21-1212 limits assumed): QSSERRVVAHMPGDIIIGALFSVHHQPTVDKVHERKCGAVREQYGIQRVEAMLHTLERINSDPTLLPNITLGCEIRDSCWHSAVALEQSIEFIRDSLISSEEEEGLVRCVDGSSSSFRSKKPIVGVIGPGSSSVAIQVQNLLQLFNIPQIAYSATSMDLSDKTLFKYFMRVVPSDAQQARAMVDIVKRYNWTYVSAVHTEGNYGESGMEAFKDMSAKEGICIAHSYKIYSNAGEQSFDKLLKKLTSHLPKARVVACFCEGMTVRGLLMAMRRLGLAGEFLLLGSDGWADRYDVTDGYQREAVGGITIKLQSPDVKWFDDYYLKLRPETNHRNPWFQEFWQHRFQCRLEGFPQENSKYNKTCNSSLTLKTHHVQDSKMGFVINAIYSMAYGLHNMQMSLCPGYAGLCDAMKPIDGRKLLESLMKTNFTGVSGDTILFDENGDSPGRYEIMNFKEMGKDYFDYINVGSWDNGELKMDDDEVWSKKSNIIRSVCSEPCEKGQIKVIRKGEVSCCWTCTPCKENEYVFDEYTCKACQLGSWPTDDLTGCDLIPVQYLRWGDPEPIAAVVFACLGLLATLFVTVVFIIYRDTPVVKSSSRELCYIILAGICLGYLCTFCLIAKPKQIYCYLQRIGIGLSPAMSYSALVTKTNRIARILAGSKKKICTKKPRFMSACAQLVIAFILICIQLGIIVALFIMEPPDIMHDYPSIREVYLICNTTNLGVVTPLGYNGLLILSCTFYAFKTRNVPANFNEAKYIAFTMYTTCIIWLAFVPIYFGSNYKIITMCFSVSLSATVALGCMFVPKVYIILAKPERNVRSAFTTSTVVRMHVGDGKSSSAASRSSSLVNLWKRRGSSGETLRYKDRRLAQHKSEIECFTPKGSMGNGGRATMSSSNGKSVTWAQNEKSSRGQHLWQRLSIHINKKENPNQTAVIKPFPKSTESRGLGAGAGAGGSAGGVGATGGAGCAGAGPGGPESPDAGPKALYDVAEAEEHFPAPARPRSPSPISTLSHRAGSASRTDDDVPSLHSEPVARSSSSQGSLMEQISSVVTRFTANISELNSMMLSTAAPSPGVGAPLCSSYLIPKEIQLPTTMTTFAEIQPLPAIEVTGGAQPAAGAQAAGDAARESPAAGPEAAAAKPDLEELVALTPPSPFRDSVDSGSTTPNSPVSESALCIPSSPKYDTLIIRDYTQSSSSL

[8] = Equilibrium solubility of the compound […]; type: physicochemical
Outline: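 Solubility was measured by a dried-DMSO rapid-throughput method.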

[9] = Intrinsic clearance in rat liver microsomes; type: ADME, Microsome; details: read-out: CLH
Outline: (§2)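 Intrinsic clearance was determined in human or rat microsomes and expressed per min per mg protein.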

[10] = Intrinsic clearance in human liver microsomes; type: ADME, Microsome; details: read-out: CLH; outline: as §2

SMILES: N#Cc1cc(C#N)cc(-c2nc(-c3ccccn3)no2)c1
- IC50 [1]: 0.176 µM

SMILES: FC(F)(F)c1cc(-c2nc(-c3ccccn3)no2)cc(C(F)(F)F)c1
- IC50 [1]: > 10 µM

SMILES: Clc1ccc(-c2nc(-c3ccccn3)no2)cc1Cl
- IC50 [1]: > 10 µM

SMILES: Clc1ccccc1-c1nc(-c2ccccn2)no1
- IC50 [1]: 0.436 µM

SMILES: Clc1ccc(-c2nc(-c3ccccn3)no2)c(Cl)c1
- IC50 [1]: 1.7 µM

SMILES: N#Cc1cc(F)cc(-c2noc(-c3ccccn3)n2)c1
- IC50 [1]: 0.023 µM

SMILES: COc1cccc(-c2nc(-c3ccccn3)no2)c1
- IC50 [1]: 0.54 µM

SMILES: N#Cc1cc(F)cc(-c2ccc(-c3ccccn3)o2)c1
- IC50 [1]: 0.061 µM

SMILES: O=[N+]([O-])c1cccc(-c2nc(-c3ccccn3)no2)c1
- IC50 [1]: 0.236 µM

SMILES: Fc1cc(F)cc(-c2nc(-c3ccccn3)no2)c1
- IC50 [1]: 0.154 µM

SMILES: [3H]c1c(F)cc(-c2nc(-c3ccc(F)cn3)no2)cc1C#N
- Kd [2]: 0.0038 µM
- Kd [3]: 0.0055 µM
- Kd [4]: 0.0072 µM
- Drug uptake (Brain): Active
- Kd [5]: 0.0028 µM
- Kd [6]: 0.0094 µM

SMILES: Clc1cccc(-c2nc(-c3ccccn3)no2)c1Cl
- IC50 [1]: 0.274 µM

SMILES: NC(=O)c1ccccc1-c1nc(-c2ccccn2)no1
- IC50 [1]: 3.3 µM

SMILES: Clc1ccc(-c2nc(-c3ccccn3)no2)cc1
- IC50 [1]: > 10 µM

SMILES: Cc1cccc(-c2nc(-c3ccccn3)no2)c1
- IC50 [1]: 0.443 µM

SMILES: Clc1cc(Cl)cc(-c2nc(-c3ccccn3)no2)c1
- IC50 [1]: 0.142 µM

SMILES: N#Cc1cc(F)cc(-c2nc(-c3ncccn3)no2)c1
- IC50 [1]: 1.1 µM

SMILES: Brc1cccc(-c2nc(-c3ccccn3)no2)c1
- IC50 [1]: 0.118 µM

SMILES: Clc1cccc(-c2nc(-c3ccccn3)no2)c1
- IC50 [1]: 0.116 µM

SMILES: Fc1cccc(-c2nc(-c3ccccn3)no2)c1
- IC50 [1]: 0.845 µM

SMILES: Cc1cccc(C#Cc2ccccc2)n1
- Bmax [7]: 4.4 pmol

SMILES: N#Cc1cc(F)cc(-c2nc(-c3cnccn3)no2)c1
- IC50 [1]: 4.7 µM

SMILES: N#Cc1cc(F)cc(-c2nc(-c3ccccn3)co2)c1
- IC50 [1]: 0.022 µM

SMILES: FC(F)(F)Oc1cccc(-c2nc(-c3ccccn3)no2)c1
- IC50 [1]: 0.7 µM

SMILES: N#Cc1cc(F)cc(-c2nc(-c3ccccn3)no2)c1
- IC50 [1]: 0.025 µM
- solubility [8]: 78.1 µM (≈ 20.8 µg/mL)
- microsomal CLint [9]: 29 µL/min/mg
- microsomal CLint [10]: 92 µL/min/mg
